Measured values reported in ChEMBL document CHEMBL1132643, “Novel inhibitors of Erm methyltransferases from NMR and parallel synthesis” (J Med Chem, 1999).

Experiments:
[1] = biological target: rRNA adenine N-6-methyltransferase (Bacillus subtilis, UniProt P13956); test: Inhibitory activity against ErmC methylase
In short: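 ErmC′ (143 nM) preincubated with compound, in duplicate, 15 min at room temperature in 50 mM Tris pH 7.5, 40 mM KCl, 4 mM MgCl2, 10 mM DTT. Started with 250 nM S-adenosyl-L-[methyl-3H]methionine and 80 nM E. coli rRNA, 2 h room temperature. Stopped with 10% TCA/100 mM KCl, filtered, washed. Precipitated counts taken as percent inhibition versus no-inhibitor wells, and IC50 read from concentration curve.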

[2] = biological target: T1, rRNA adenine N-6-methyltransferase (Streptococcus pneumoniae, UniProt P21236); test: Inhibitory activity against ErmAM methylase
T1 sequence (P21236 whole entry): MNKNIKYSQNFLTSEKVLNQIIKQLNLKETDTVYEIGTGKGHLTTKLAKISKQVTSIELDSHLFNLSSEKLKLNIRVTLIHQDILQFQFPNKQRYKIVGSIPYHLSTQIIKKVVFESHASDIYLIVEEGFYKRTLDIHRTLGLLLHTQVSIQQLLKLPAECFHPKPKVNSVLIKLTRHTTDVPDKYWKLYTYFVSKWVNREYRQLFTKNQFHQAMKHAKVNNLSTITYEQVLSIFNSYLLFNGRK
In short: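 Radiometric methyltransferase assay in 50 mM Tris pH 7.5, 100 mM KCl, 4 mM MgCl2, 1 mM DTT with 95 nM ErmAM. Enzyme was preincubated with compound for 15 min at room temperature, in duplicate. Reaction was then started with 250 nM S-adenosyl-L-[methyl-3H]methionine and 80 nM E. coli rRNA and run 2 h at room temperature. It was stopped with 10% TCA/100 mM KCl on ice. TCA-precipitated counts were read after filtration. IC50 was taken from percent inhibition versus control plotted against concentration.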

[3] = The binding affinity towards ErmAM methylase identified by NMR
[4] = The binding affinity towards N-labeled Erythromycin-resistant ErmAM methylase evaluated by NMR
In short: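 Uniformly 15N-labeled ErmAM, 0.3 mM in H2O/D2O 9:1 with 20 mM BisTris, 10 mM DTT, pH 6.5. Ligand added in perdeuterated DMSO. Sensitivity-enhanced 15N HSQC run at 30 °C with and without ligand, screening at 1.0 mM. KD from chemical shift changes versus ligand concentration, fit to a single-site model by least-squares grid search.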

Chain of rRNA adenine N-6-methyltransferase (Bacillus subtilis, UniProt P13956) (P13956 whole entry): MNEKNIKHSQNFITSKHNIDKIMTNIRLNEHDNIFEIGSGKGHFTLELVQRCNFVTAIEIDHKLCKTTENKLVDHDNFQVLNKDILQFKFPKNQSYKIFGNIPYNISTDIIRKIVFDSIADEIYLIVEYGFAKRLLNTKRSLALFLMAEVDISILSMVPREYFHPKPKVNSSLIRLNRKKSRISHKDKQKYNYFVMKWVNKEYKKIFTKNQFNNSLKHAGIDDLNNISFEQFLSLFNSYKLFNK

SMILES	Ki [1]	Ki [2]	Kd [3]	Kd [4]
Nc1nc(NC2Cc3ccccc3C2)nc(N2CCCCC2)n1	75 µM	8 µM	–	–
Nc1ccc(-c2cc(NC3Cc4ccccc4C3)nc(N)n2)cc1	> 100 µM	75 µM	–	–
Nc1nc(N)nc(N2CCCCC2)n1	–	–	5000 µM	–
Nc1nc(NC2Cc3ccccc3C2)nc(N2CCC(CO)CC2)n1	75 µM	9 µM	–	–
Nc1nc(NC2Cc3ccccc3C2)nc(N2CCC(C(=O)O)CC2)n1	> 100 µM	> 100 µM	–	–
C[C@@H](Nc1nc(N)nc(N2CCCCC2)n1)c1ccccc1	> 100 µM	> 100 µM	–	–
Nc1ncnc2c1ncn2[C@@H]1O[C@H](CSCC[C@H](N)C(=O)O)[C@@H](O)[C@H]1O [S-ADENOSYLHOMOCYSTEINE]	–	40 µM	–	–
Nc1cccc(-c2nc(N)nc(NC3Cc4ccccc4C3)n2)c1	10 µM	4 µM	–	–
c1ccc2c(c1)CC(Nc1ncnc(N3CCCCC3)n1)C2	> 100 µM	> 75 µM	–	–
CN(c1nc(N)nc(N2CCCCC2)n1)C1CCCCC1	> 100 µM	> 100 µM	–	–
c1cnc2[nH]ccc2c1	–	–	–	1300 µM
Nc1nc(NC2Cc3ccccc3C2)nc(N2CCCC(CO)C2)n1 (configuration not stated)	> 100 µM	12.5 µM	–	–
Oc1nc(NC2Cc3ccccc3C2)nc(N2CCCCC2)n1	> 100 µM	> 100 µM	–	–
Nc1nc(N)nc(-c2ccc(O)cc2)n1	–	–	12000 µM	–
Nc1nc(NC2CCc3ccccc32)nc(N2CCCCC2)n1 (configuration not stated)	> 100 µM	75 µM	–	–
CSc1nc(N)nc(NC2Cc3ccccc3C2)n1	> 100 µM	10 µM	–	–
Nc1nc(N2CCCCC2)nc(N2CCCCC2)n1	> 100 µM	> 100 µM	–	–
Nc1nc(NC2CCCCC2)nc(N2CCCCC2)n1	> 100 µM	75 µM	–	–
Nc1nc(NC2CCCCC2)nc(NC2Cc3ccccc3C2)n1	> 100 µM	> 100 µM	–	–
CSc1nc(N)nc(N)n1	–	–	–	1000 µM
Nc1nc(Nc2ccccc2)nc(N2CCCCC2)n1	> 100 µM	> 100 µM	–	–
COc1ccc2c(c1)CC(Nc1nc(N)nc(N3CCCCC3)n1)C2 (configuration not stated)	75 µM	6 µM	–	–
Nc1nc(NCCCc2c(O)cc(Cl)cc2Cl)nc(NC2Cc3ccccc3C2)n1	> 100 µM	10 µM	–	–
Nc1nc(NC2CCCCC2)nc(-c2ccc(O)cc2)n1	–	–	310 µM	–
Nc1nc(NC2Cc3ccccc3C2)nc(C2CCCCC2)n1	> 100 µM	25 µM	–	–
Nc1ccc(-c2nc(N)nc(NC3Cc4ccccc4C3)n2)cc1	> 50 µM	35 µM	–	–
Nc1nc(NC2Cc3ccccc3C2)cc(-c2ccc(NCCCc3ccccc3O)cc2)n1	12.5 µM	7.5 µM	–	–
Nc1nc(NC2Cc3ccccc3C2)nc(N2CCC(C(=O)NCCc3c[nH]c4ccccc34)CC2)n1	20 µM	2 µM	–	–
Nc1nc(NC2Cc3ccc(F)cc3C2)nc(N2CCCCC2)n1 (configuration not stated)	37 µM	3 µM	–	–
